{"source": "ChEMBL document CHEMBL3576814", "about": "“N (1)-Fluoroalkyltryptophan Analogues: Synthesis and in vitro Study as Potential Substrates for Indoleamine 2,3-Dioxygenase” (ACS Med Chem Lett, 2015)", "key": {"[1]": {"experiment": "Retention time of the compound by HPLC analysis", "format": "physicochemical", "outline": "(§1)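 rhIDO incubation mixtures analysed by HPLC or UPLC, eluting with CH3CN/10 mM ammonium acetate 10/90 or 5/95 (v/v) at 0.7 mL/min. UV detection uses 221 and 284 nm for substrates and 321 or 360 nm for products. Product peaks are collected for mass spectrometry.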"}, "[2]": {"molecular_target": "Indoleamine 2,3-dioxygenase 1 (Homo sapiens) (UniProt P14902)", "sequence (P14902 whole entry, looked up)": "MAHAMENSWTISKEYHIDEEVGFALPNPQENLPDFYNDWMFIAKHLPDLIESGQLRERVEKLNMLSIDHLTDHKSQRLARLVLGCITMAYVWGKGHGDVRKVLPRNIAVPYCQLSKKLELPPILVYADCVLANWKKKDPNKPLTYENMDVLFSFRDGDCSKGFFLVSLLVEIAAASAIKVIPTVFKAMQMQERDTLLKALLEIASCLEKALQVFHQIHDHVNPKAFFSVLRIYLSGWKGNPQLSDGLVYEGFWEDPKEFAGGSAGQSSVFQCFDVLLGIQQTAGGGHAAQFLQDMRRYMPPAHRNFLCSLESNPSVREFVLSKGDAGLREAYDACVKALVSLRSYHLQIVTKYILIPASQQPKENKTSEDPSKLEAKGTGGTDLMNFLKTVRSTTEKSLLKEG", "experiment": "Activity of recombinant human IDO assessed as retention time treated with L-Trp by HPLC analysis", "outline": "as §1"}, "[3]": {"molecular_target": "Indoleamine 2,3-dioxygenase 1 (Homo sapiens) (UniProt P14902)", "experiment": "Activity of recombinant human IDO assessed as retention time treated with 1-FETrp by HPLC analysis", "outline": "as §1"}, "[4]": {"molecular_target": "Tryptophan 2,3-dioxygenase (Homo sapiens) (UniProt P48775)", "sequence (P48775 whole entry, looked up)": "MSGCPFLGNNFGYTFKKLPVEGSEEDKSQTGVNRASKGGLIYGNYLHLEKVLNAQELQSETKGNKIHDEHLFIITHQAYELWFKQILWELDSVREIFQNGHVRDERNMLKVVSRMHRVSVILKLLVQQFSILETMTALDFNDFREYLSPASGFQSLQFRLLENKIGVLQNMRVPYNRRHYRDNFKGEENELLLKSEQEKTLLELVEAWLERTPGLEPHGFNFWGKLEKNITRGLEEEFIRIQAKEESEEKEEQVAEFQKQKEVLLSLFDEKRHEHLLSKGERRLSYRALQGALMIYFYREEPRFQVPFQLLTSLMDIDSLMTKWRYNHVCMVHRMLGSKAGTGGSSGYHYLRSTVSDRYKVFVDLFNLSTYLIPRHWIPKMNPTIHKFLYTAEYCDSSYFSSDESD", "experiment": "Activity of 1 uM recombinant human TDO assessed as substrate consumption at 100 uM at 37 degC at pH 7.5 after 1 hr by HPLC with fluorescence detection method", "outline": "(§2)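 Recombinant human TDO (1 or 10 μM enzyme) incubated with substrate at 100 μM, 37 °C, pH 7.5, for 1 h. Perchloric acid is then added and the mixture analysed by HPLC with fluorescence detection. Read-out is percentage of substrate consumed.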"}, "[5]": {"molecular_target": "Tryptophan 2,3-dioxygenase (Homo sapiens) (UniProt P48775)", "experiment": "Activity of 10 uM recombinant human TDO assessed as substrate consumption at 100 uM at 37 degC at pH 7.5 after 1 hr by HPLC with fluorescence detection method", "outline": "as §2"}, "[6]": {"molecular_target": "Indoleamine 2,3-dioxygenase 1 (Homo sapiens) (UniProt P14902)", "experiment": "Activity of recombinant human IDO assessed as retention time treated with 5-HO-L-Trp by HPLC analysis", "outline": "as §1"}, "[7]": {"molecular_target": "Indoleamine 2,3-dioxygenase 1 (Homo sapiens) (UniProt P14902)", "experiment": "Activity of recombinant human IDO assessed as retention time treated with 1-Me-L-Trp by HPLC analysis", "outline": "as §1"}}}
{"compound": "CC(N)Cc1c[nH]c2ccccc12", "note": "(stereo not given)", "values": [{"measurement": "Retention_time", "setting": "[1]", "value": 11.1, "unit": "min"}]}
{"compound": "N[C@@H](CC(=O)c1ccccc1NC=O)C(=O)O", "values": [{"measurement": "Retention time", "setting": "[2]", "value": 4.3, "unit": "min"}]}
{"compound": "NC(CC(=O)c1ccccc1N(C=O)CCF)C(=O)O", "note": "(stereo not given)", "values": [{"measurement": "Retention time", "setting": "[3]", "value": 5, "unit": "min"}]}
{"compound": "N[C@@H](Cc1cn(Cc2cn(CCF)nn2)c2ccccc12)C(=O)O", "values": [{"measurement": "Retention_time", "setting": "[1]", "value": 16.4, "unit": "min"}]}
{"compound": "Cn1cc(C[C@H](N)C(=O)O)c2ccccc21", "note": "[(L)-1-METHYLTRYPTOPHAN]", "values": [{"measurement": "Activity", "setting": "[4]", "value": 0, "unit": "%"}, {"measurement": "Activity", "setting": "[5]", "value": 3, "unit": "%"}, {"measurement": "Retention_time", "setting": "[1]", "value": 9.4, "unit": "min"}]}
{"compound": "N[C@@H](Cc1c[nH]c2ccccc12)C(=O)O", "note": "[TRYPTOPHAN]", "values": [{"measurement": "Activity", "setting": "[4]", "value": 67, "unit": "%"}, {"measurement": "Activity", "setting": "[5]", "value": 100, "unit": "%"}, {"measurement": "Retention_time", "setting": "[1]", "value": 5.4, "unit": "min"}]}
{"compound": "Nc1ccc(O)cc1C(=O)C[C@H](N)C(=O)O", "values": [{"measurement": "Retention time", "setting": "[6]", "value": 3.9, "unit": "min"}]}
{"compound": "NC(CC(=O)c1ccccc1NCCF)C(=O)O", "note": "(stereo not given)", "values": [{"measurement": "Retention time", "setting": "[3]", "value": 7.9, "unit": "min"}]}
{"compound": "CC(N)(Cc1c[nH]c2ccccc12)C(=O)O", "note": "(stereo not given)", "values": [{"measurement": "Retention_time", "setting": "[1]", "value": 7, "unit": "min"}]}
{"compound": "Nc1ccccc1C(=O)C[C@H](N)C(=O)O", "values": [{"measurement": "Retention time", "setting": "[2]", "value": 4.5, "unit": "min"}]}
{"compound": "CC(=O)N[C@@H](Cc1c[nH]c2ccccc12)C(=O)O", "note": "[ACETYLTRYPTOPHAN]", "values": [{"measurement": "Retention_time", "setting": "[1]", "value": 7, "unit": "min"}]}
{"compound": "CC(C)(C)OC(=O)N[C@@H](Cc1c[nH]c2ccccc12)C(=O)O", "values": [{"measurement": "Retention_time", "setting": "[1]", "value": 5.9, "unit": "min"}]}
{"compound": "CNc1ccccc1C(=O)C[C@H](N)C(=O)O", "values": [{"measurement": "Retention time", "setting": "[7]", "value": 7.4, "unit": "min"}]}
{"compound": "NC(Cc1cn(CCF)c2ccccc12)C(=O)O", "note": "(racemic)", "values": [{"measurement": "Activity", "setting": "[4]", "value": 0, "unit": "%"}, {"measurement": "Activity", "setting": "[5]", "value": 2, "unit": "%"}, {"measurement": "Retention_time", "setting": "[1]", "value": 9.2, "unit": "min"}]}
{"compound": "N[C@@H](Cc1c[nH]c2ccc(O)cc12)C(=O)O", "note": "[OXITRIPTAN]", "values": [{"measurement": "Activity", "setting": "[4]", "value": 0, "unit": "%"}, {"measurement": "Activity", "setting": "[5]", "value": 14, "unit": "%"}, {"measurement": "Retention_time", "setting": "[1]", "value": 5.1, "unit": "min"}]}
{"compound": "NCCc1c[nH]c2ccccc12", "note": "[TRYPTAMINE]", "values": [{"measurement": "Retention_time", "setting": "[1]", "value": 9, "unit": "min"}]}
{"compound": "CN(C=O)c1ccccc1C(=O)C[C@H](N)C(=O)O", "values": [{"measurement": "Retention time", "setting": "[7]", "value": 4.5, "unit": "min"}]}
